Among the data in ChEMBL document CHEMBL1124369, “Pyrido[3,4-e]-1,2,4-triazines and related heterocycles as potential antifungal agents” (1989) are MIC values, retold here.

The structures appear in SMILES notation. Converted amounts (≈) assume the structure as drawn.

Assay [1] relates to Kluyveromyces marxianus. Briefly: Antifungal activity against Candida pseudotropicalis. The assay is classed as functional. A digest of the protocol:
(§1)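 Agar dilution MIC. Twofold serial drug dilutions in yeast nitrogen base medium with 1% dextrose, 0.15% asparagine and 1.5% agar. Agar surfaces inoculated using a Steers multiple inocula replicator, then incubated at 35 °C for 24-48 h. MIC was recorded as the lowest concentration inhibiting visible growth. Amphotericin B, miconazole and nystatin served as controls.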

Assay [2] deals with Trichophyton benhamiae. Nature of the assay: Antifungal activity against Trichophyton mentagrophytes. Type of assay: functional, trychophyton mentagrophytes. A digest of the protocol:
as §1

Assay [3] deals with Trichophyton rubrum. Nature of the assay: Antifungal activity against Trichophyton rubrum. Type of assay: functional. A digest of the protocol: as §1
The subject of assay [4] is Diutina rugosa. Briefly: Antifungal activity against Candida rugosa. Type of assay: functional. A digest of the protocol: as §1
The test system of assay [5] is Aspergillus niger. Nature of the assay: Antifungal activity against Aspergillus niger; Range is 16-128. The assay is classed as functional. A digest of the protocol:
as §1

For assay [6], the system named is Candida albicans. Nature of the assay: Antifungal activity against Candida albicans. The assay is classed as functional. A digest of the protocol: as §1
Assay [7] relates to Candida tropicalis. Nature of the assay: Antifungal activity against Candida tropicalis. The assay is classed as functional. A digest of the protocol:
as §1

Assay [8] has as its system Candida albicans. Nature of the assay: Antifungal activity against Candida stellatoidea. The assay is classed as functional. A digest of the protocol: as §1
The subject of assay [9] is Candida albicans. Briefly: Antifungal activity against Candida albicans; Range is 4-8. The assay is classed as functional. A digest of the protocol:
as §1

In assay [10] the test system is Aspergillus niger. Briefly: Antifungal activity against Aspergillus niger. Type of assay: functional. A digest of the protocol: as §1
Assay [11] relates to Candida tropicalis. Nature of the assay: Antifungal activity against Candida tropicalis; Range is 4-8. Type of assay: functional. A digest of the protocol: as §1
Assay [12] has as its system Kluyveromyces marxianus. Nature of the assay: Antifungal activity against Candida pseudotropicalis; Range is 4-8. The assay is classed as functional. A digest of the protocol:
as §1

Assay [13] has as its system Candida parapsilosis. Briefly: Antifungal activity against Candida parapsilosis. The assay is classed as functional. Conditions: Lodderomyces parapsilosis. A digest of the protocol: as §1
Assay [14] concerns Trichophyton benhamiae. Briefly: Antifungal activity against Trichophyton mentagrophytes; Range is 4-8. Type of assay: functional, trychophyton mentagrophytes. A digest of the protocol:
as §1

For assay [15], the system named is Trichophyton rubrum. Briefly: Antifungal activity against Trichophyton rubrum; Range is 1-2. The assay is classed as functional. A digest of the protocol: as §1
Assay [16] has as its system Mucor fragilis. Nature of the assay: Antifungal activity against Mucor fragilis. Type of assay: functional. A digest of the protocol:
as §1

Assay [17] concerns Candida tropicalis. Nature of the assay: Antifungal activity against Candida tropicalis; Range is 8-16. The assay is classed as functional. A digest of the protocol:
as §1

Assay [18] concerns Trichophyton benhamiae. Briefly: Antifungal activity against Trichophyton mentagrophytes; Range is 2-4. Type of assay: functional, trychophyton mentagrophytes. A digest of the protocol: as §1
Assay [19] relates to Aspergillus niger. Nature of the assay: Antifungal activity against Aspergillus niger; Range is 16-32. The assay is classed as functional. A digest of the protocol:
as §1

Assay [20] concerns Candida albicans. Nature of the assay: Antifungal activity against Candida albicans; Range is 8-16. Type of assay: functional. A digest of the protocol:
as §1

Assay [21] relates to Aspergillus niger. Nature of the assay: Antifungal activity against Aspergillus niger; Range is 32-64. The assay is classed as functional. A digest of the protocol:
as §1

In assay [22] the test system is Trichophyton benhamiae. Nature of the assay: Antifungal activity against Trichophyton mentagrophytes; Range is 8-16. Type of assay: functional, trychophyton mentagrophytes. A digest of the protocol: as §1
The subject of assay [23] is Candida tropicalis. Nature of the assay: Antifungal activity against Candida tropicalis; Range is 16-32. The assay is classed as functional. A digest of the protocol: as §1
The subject of assay [24] is Kluyveromyces marxianus. Briefly: Antifungal activity against Candida pseudotropicalis; Range is 8-16. The assay is classed as functional. A digest of the protocol: as §1
For assay [25], the system named is Trichophyton rubrum. Nature of the assay: Antifungal activity against Trichophyton rubrum; Range is 8-16. The assay is classed as functional.
Assay [26] deals with Trichophyton benhamiae. Briefly: Antifungal activity against Trichophyton mentagrophytes; Range is 64-128. The assay is classed as functional, trychophyton mentagrophytes. A digest of the protocol:
as §1

The subject of assay [27] is Trichophyton rubrum. Briefly: Antifungal activity against Trichophyton rubrum; Range is 32-128. Type of assay: functional. A digest of the protocol:
as §1

The subject of assay [28] is Kluyveromyces marxianus. Nature of the assay: Antifungal activity against Candida pseudotropicalis; Range is 0.25-4. The assay is classed as functional. A digest of the protocol: as §1
For assay [29], the system named is Kluyveromyces marxianus. Nature of the assay: Antifungal activity against Candida pseudotropicalis; Range is 1-32. The assay is classed as functional. A digest of the protocol:
as §1

Assay [30] has as its system Trichophyton benhamiae. Nature of the assay: Antifungal activity against Trichophyton mentagrophytes; Range is 16-32. The assay is classed as functional, trychophyton mentagrophytes.
In assay [31] the test system is Candida tropicalis. Nature of the assay: Antifungal activity against Candida tropicalis; Range is 32-64. Type of assay: functional. A digest of the protocol:
as §1

Assay [32] relates to Kluyveromyces marxianus. Briefly: Antifungal activity against Candida pseudotropicalis; Range is 64-128. The assay is classed as functional. A digest of the protocol:
as §1

For assay [33], the system named is Trichophyton benhamiae. Nature of the assay: Antifungal activity against Trichophyton mentagrophytes; Range is 32-64. The assay is classed as functional, trychophyton mentagrophytes. A digest of the protocol:
as §1

In assay [34] the test system is Trichophyton rubrum. Nature of the assay: Antifungal activity against Trichophyton rubrum; Range is 32-64. The assay is classed as functional. A digest of the protocol: as §1
The test system of assay [35] is Candida tropicalis. Nature of the assay: Antifungal activity against Candida tropicalis; Range is 0.25-0.5. The assay is classed as functional.
Assay [36] concerns Candida albicans. Briefly: microbe, parasite or virus in culture.
Assay [37] relates to Candida tropicalis. Nature of the assay: Antifungal activity against Candida tropicalis; Range is 64-128. The assay is classed as functional. A digest of the protocol: as §1
Assay [38] has as its system Trichophyton rubrum. Briefly: Antifungal activity against Trichophyton rubrum; Range is 64-128. The assay is classed as functional.

With `Fc1ccc(-c2nnc3ncccc3n2)cc1`, the MIC in assay [1] was 128 µg/mL (≈ 566 µM); in assay [2], 32 µg/mL (≈ 141 µM); in [3], greater than 128 µg/mL; in assay [4], 128 µg/mL (≈ 566 µM); in [5], 16 µg/mL (≈ 70.7 µM); in assay [6], 128 µg/mL (≈ 566 µM). Further, the MIC in [7] and in assay [8] was 128 µg/mL (≈ 566 µM) in each case.

Consider `Cc1cc2nncnc2c(C)n1`, for which the MIC in assay [9] amounted to 4 µg/mL (≈ 25 µM); in assay [10], 32 µg/mL (≈ 200 µM); in assay [11] it was 4 µg/mL (≈ 25 µM); in [12] it was 4 µg/mL (≈ 25 µM); in [3] it was 4 µg/mL (≈ 25 µM); in assay [13], 16 µg/mL (≈ 99.9 µM). Further, the MIC in assay [14] was 4 µg/mL (≈ 25 µM).

`c1cc2nncnc2cn1`: the MIC in assay [1] was determined as 4 µg/mL (≈ 30.3 µM); in [15], 1 µg/mL (≈ 7.57 µM); in assay [16], 8 µg/mL (≈ 60.5 µM); in assay [17] it was 8 µg/mL (≈ 60.5 µM); in [13] it was 16 µg/mL (≈ 121 µM); in [4], 8 µg/mL (≈ 60.5 µM). The MIC in assay [18] amounted to 2 µg/mL (≈ 15.1 µM); in assay [19], 16 µg/mL (≈ 121 µM); in assay [20] it was 8 µg/mL (≈ 60.5 µM); in assay [8] it was 8 µg/mL (≈ 60.5 µM).

Regarding `Cc1nccc2nnc(-c3ccncc3)nc12`, the MIC came to 32 µg/mL (≈ 143 µM) in [21]; 8 µg/mL (≈ 35.8 µM) in assay [22]; 16 µg/mL (≈ 71.7 µM) in assay [23]; 32 µg/mL (≈ 143 µM) in [13]; 8 µg/mL (≈ 35.8 µM) in [24]; 16 µg/mL (≈ 71.7 µM) in assay [6]. Moreover, the MIC in [25] is 8 µg/mL (≈ 35.8 µM).

As for `CC(=O)Nc1c(C)nc(C)c2nc(-c3ccc(F)cc3)nnc12`, the MIC in [1] was found to be 128 µg/mL (≈ 411 µM); in [10], 128 µg/mL (≈ 411 µM); in assay [26], 64 µg/mL (≈ 206 µM); in assay [13], 128 µg/mL (≈ 411 µM); in assay [27] it was 32 µg/mL (≈ 103 µM); in [6], 128 µg/mL (≈ 411 µM). Besides, in assay [7], the MIC is 128 µg/mL (≈ 411 µM).

As to `Clc1ccc(COC(Cn2ccnc2)c2ccc(Cl)cc2Cl)c(Cl)c1` (stereo not given) [MICONAZOLE], the MIC turned out to be 8 µg/mL (≈ 19.2 µM) in [10]; 2 µg/mL (≈ 4.81 µM) in assay [2]; 0.25 µg/mL (≈ 0.601 µM) in [28]; 8 µg/mL (≈ 19.2 µM) in assay [16]; 8 µg/mL (≈ 19.2 µM) in assay [17]; 1 µg/mL (≈ 2.4 µM) in assay [3]. Besides, the MIC in assay [13] is 16 µg/mL (≈ 38.4 µM); in assay [4], 8 µg/mL (≈ 19.2 µM); in [20], 8 µg/mL (≈ 19.2 µM); in assay [8], 8 µg/mL (≈ 19.2 µM).

Consider `CCC1(Cc2ccccc2)N=Nc2ccncc2N1` (stereo not given), for which the MIC in assay [10] stood at 128 µg/mL (≈ 507 µM); in assay [29], 1 µg/mL (≈ 3.96 µM); in assay [30] it was 16 µg/mL (≈ 63.4 µM); in [31], 32 µg/mL (≈ 127 µM); in assay [3] it was 32 µg/mL (≈ 127 µM); in [13] it was 128 µg/mL (≈ 507 µM). Further, in assay [6], the MIC came out at 128 µg/mL (≈ 507 µM).

For the molecule `Cc1nnc2c(N)c(C)nc(C)c2n1`, the MIC was found to be 128 µg/mL (≈ 676 µM) in assay [10]; 64 µg/mL (≈ 338 µM) in assay [32]; 128 µg/mL (≈ 676 µM) in [13]; 32 µg/mL (≈ 169 µM) in [33]; 128 µg/mL (≈ 676 µM) in [6]; 128 µg/mL (≈ 676 µM) in assay [7]. In addition, the MIC in assay [34] came out at 32 µg/mL (≈ 169 µM).

Take `C[C@@H]1[C@H](O)[C@@H](C)/C=C/C=C/C=C/C=C/C=C/C=C/C=C/[C@H](O[C@@H]2O[C@H](C)[C@@H](O)[C@H](N)[C@@H]2O)C[C@@H]2O[C@](O)(C[C@@H](O)C[C@@H](O)[C@H](O)CC[C@@H](O)C[C@@H](O)CC(=O)O[C@H]1C)C[C@H](O)[C@H]2C(=O)O` [AMPHOTERICIN B]: the MIC came out at 0.5 µg/mL (≈ 0.541 µM) in assay [1]; 0.5 µg/mL (≈ 0.541 µM) in [10]; 0.25 µg/mL (≈ 0.271 µM) in assay [35]; 1 µg/mL (≈ 1.08 µM) in assay [2]; 0.25 µg/mL (≈ 0.271 µM) in assay [16]; 0.5 µg/mL (≈ 0.541 µM) in assay [3]. The MIC was 0.5 µg/mL (≈ 0.541 µM) in assay [13], greater than 128 µg/mL in [4], 0.25 µg/mL (≈ 0.271 µM) in assay [36] and greater than 128 µg/mL in assay [8].

Turning to `Cc1nnc2ccccc2n1`, the MIC in [1] came to 128 µg/mL (≈ 882 µM); in assay [10], 128 µg/mL (≈ 882 µM); in assay [26], 64 µg/mL (≈ 441 µM); in assay [13], 128 µg/mL (≈ 882 µM); in assay [37], 64 µg/mL (≈ 441 µM); in assay [6], 128 µg/mL (≈ 882 µM). Moreover, in assay [38], the MIC was 64 µg/mL (≈ 441 µM).
